ChEMBL document CHEMBL4017537, “Discovery of a Potent and Specific M. tuberculosis Leucyl-tRNA Synthetase Inhibitor: (S)-3-(Aminomethyl)-4-chloro-7-(2-hydroxyethoxy)benzo[c][1,2]oxaborol-1(3H)-ol (GSK656)” (J Med Chem, 2017)
In brackets after ≈: the same amount, converted by molar mass.

Assays:
Leucine--tRNA ligase = biological target: T1, Leucine--tRNA ligase (Mycobacterium tuberculosis (strain ATCC 25618 / H37Rv), UniProt P9WFV1); experiment: Inhibition of Mycobacterium tuberculosis H37Rv N-terminal 6His-tagged LeuRS expressed in Escherichia coli BL21(DE3) assessed as L-[14C]leucine incorporation in to Escherichia coli tRNA after 20 mins by liquid scintillation counting analysis
T1 sequence (P9WFV1 whole entry): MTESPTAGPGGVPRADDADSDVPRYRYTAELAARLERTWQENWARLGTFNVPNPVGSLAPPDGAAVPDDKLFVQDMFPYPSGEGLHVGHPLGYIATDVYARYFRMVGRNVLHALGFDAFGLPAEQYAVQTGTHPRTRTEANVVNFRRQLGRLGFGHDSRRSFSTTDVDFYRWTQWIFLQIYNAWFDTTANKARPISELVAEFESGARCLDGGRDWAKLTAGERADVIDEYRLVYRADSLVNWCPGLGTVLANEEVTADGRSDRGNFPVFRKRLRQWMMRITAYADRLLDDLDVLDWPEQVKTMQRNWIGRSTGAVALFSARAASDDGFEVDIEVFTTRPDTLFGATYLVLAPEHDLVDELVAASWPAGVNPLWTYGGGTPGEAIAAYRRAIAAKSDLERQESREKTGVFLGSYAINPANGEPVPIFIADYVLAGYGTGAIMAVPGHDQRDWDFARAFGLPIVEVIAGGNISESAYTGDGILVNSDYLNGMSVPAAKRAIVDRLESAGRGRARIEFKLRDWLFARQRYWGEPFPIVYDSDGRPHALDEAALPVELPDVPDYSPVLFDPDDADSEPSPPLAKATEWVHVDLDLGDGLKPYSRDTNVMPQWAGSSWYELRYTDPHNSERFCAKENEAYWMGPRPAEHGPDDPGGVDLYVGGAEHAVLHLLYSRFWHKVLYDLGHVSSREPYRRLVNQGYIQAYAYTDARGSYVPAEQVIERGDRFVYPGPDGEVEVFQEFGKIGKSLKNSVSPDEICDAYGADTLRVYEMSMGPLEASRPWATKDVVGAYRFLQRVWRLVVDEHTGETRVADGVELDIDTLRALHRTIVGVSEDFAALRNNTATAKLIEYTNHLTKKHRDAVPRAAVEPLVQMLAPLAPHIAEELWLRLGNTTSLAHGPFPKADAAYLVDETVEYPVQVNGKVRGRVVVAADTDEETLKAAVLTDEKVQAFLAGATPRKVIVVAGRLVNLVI
Procedure, shortened: (§1)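 N-terminal His6-tagged LeuRS expressed in E. coli BL21(DE3), codon-optimized. 50 mM HEPES-KOH pH 8.0, 30 mM MgCl2, 30 mM KCl, 13 μM L-[14C]leucine, 15 μM tRNA (E. coli total; brewer's yeast for human cytoplasmic enzyme), 0.02% BSA, 1 mM DTT, 30 °C. Inhibitor preincubated 20 min, started with 4 mM ATP, TCA-quenched after 7 min, filtered, scintillation counted; four-parameter logistic IC50.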

[1] = tested on: Mycobacterium tuberculosis; experiment: Antimicrobial activity against Mycobacterium tuberculosis H37Rv; assay type: functional
[2] = biological target: T2, Leucine--tRNA ligase, cytoplasmic (Homo sapiens, UniProt Q9P2J5); experiment: Inhibition of human N-terminal 6His-tagged cytoplasmic LeuRS expressed in Escherichia coli BL21(DE3) assessed as […] after 20 mins by liquid scintillation counting analysis
T2 sequence (Q9P2J5 whole entry): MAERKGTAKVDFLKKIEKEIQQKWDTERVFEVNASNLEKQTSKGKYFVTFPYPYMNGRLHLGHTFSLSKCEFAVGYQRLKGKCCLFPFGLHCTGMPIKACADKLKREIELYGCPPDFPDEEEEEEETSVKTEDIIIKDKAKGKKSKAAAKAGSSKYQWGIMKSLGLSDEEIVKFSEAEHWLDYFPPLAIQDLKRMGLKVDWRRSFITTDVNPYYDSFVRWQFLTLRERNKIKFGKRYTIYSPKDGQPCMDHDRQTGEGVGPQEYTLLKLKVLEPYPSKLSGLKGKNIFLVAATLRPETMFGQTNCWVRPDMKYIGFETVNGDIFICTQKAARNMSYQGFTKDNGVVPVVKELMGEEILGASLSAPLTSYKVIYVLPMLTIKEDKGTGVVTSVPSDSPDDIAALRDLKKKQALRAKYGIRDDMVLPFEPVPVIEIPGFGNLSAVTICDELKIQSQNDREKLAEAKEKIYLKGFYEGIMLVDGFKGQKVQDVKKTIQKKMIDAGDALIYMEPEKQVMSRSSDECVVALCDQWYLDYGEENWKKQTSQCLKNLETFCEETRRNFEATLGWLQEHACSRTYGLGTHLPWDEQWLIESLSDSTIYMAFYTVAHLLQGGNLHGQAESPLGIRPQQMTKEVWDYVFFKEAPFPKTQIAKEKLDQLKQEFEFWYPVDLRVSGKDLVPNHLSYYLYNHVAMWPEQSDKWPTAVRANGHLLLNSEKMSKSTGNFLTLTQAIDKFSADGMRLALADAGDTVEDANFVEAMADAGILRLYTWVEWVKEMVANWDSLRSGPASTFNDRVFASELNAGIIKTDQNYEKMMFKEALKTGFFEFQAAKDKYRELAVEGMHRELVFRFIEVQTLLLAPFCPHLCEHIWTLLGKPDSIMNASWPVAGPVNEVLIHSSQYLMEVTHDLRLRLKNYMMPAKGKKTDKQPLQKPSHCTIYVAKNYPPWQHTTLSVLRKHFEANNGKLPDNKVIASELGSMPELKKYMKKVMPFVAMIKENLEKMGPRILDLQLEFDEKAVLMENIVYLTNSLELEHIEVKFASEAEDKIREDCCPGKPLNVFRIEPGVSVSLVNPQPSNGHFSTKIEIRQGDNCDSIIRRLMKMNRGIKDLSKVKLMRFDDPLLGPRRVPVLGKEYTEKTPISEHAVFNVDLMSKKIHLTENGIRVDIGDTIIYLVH

cytoplasmic LeuRS = experiment: Selectivity index, ratio of EC50 for inhibition of cytoplasmic LeuRS in HepG2 cells assessed as reduction in protein synthesis to MIC for Mycobacterium tuberculosis H37Rv; assay type: toxicity, cell-based; settings: human, read-out: Selectivity Index
Procedure, shortened: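 Ratio of HepG2 protein-synthesis EC50 to MIC against M. tuberculosis H37Rv.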

[3] = biological target: T3, Leucine--tRNA ligase, mitochondrial (Homo sapiens, UniProt Q15031); experiment: Inhibition of human N-terminal 6His-tagged mitochondrial LeuRS expressed in Escherichia coli BL21(DE3) assessed as L-[14C]leucine incorporation in to Escherichia coli tRNA after 20 mins by liquid scintillation counting analysis; procedure, shortened: as §1
T3 sequence (Q15031 whole entry): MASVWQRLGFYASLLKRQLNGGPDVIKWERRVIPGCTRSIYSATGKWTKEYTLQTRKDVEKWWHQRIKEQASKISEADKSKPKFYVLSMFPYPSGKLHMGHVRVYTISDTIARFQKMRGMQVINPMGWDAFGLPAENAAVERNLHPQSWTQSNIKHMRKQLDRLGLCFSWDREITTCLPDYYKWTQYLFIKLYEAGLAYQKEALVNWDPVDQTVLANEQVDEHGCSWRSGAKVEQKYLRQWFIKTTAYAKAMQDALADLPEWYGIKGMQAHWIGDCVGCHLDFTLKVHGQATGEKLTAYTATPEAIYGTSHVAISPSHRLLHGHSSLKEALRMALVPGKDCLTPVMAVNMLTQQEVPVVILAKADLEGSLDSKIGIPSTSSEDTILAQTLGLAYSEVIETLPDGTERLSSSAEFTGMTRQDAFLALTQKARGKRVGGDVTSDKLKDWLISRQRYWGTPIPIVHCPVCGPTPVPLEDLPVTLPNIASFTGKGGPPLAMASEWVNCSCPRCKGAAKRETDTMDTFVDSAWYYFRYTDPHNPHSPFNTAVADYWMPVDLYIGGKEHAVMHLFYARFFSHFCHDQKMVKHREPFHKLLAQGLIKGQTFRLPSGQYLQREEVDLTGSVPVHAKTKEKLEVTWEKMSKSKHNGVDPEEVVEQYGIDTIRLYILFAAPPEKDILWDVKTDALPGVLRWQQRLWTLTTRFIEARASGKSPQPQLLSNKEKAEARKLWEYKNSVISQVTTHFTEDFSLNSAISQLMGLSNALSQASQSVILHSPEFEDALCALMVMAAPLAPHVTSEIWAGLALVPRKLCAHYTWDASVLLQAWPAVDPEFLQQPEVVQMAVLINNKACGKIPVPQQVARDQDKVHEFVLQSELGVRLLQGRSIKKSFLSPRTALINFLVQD

[4] = biological target: T2, Leucine--tRNA ligase, cytoplasmic; experiment: Inhibition of cytoplasmic LeuRS in human HepG2 cells assessed as reduction in protein synthesis preincubated for 48 hrs followed by L-[14C]leucine addition measured after 3 hrs by liquid scintillation counting analysis; assay type: cell-based
Procedure, shortened: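 HepG2 cells in DMEM/10% FCS, 3000 cells/well, exposed to compound dilutions (0.5% DMSO final) for 48 h at 37 °C. Medium then replaced with fresh medium containing 0.5 μCi L-[14C]leucine and the same compound levels for 3 h. Cells trypsinised, precipitated in ice-cold 20% TCA, filtered, washed, scintillation counted; curve-fit EC50; mean of at least duplicates.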

HepG2 = experiment: Cytotoxicity against human HepG2 cells assessed as reduction in cell viability after 48 hrs by CellTiter-Glo assay; assay type: cell-based; settings: HepG2, 48 h
Procedure, shortened: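 HepG2 cells seeded at 10 000/well in EMEM with 5% FCS and 2 mM glutamine. After 24 h, ten 1:2 serial compound dilutions (0.5% DMSO final) added in duplicate for 48 h. Read-out by CellTiter-Glo luminescence per table footnote; the method text also describes resazurin fluorescence (ex 515/em 590 nm). Sigmoidal variable-slope fit.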

Row | SMILES | IC50 (Leucine--tRNA ligase) [nM] | MIC [1] [µM] | other results
1 | NCC1OB(O)c2c(OCCO)ccc(Br)c21 (racemic) | 150 | 0.16 (≈ 0.0483 µg/mL) | 
2 | NC[C@@H]1OB(O)c2c3c(cc(Cl)c21)OCCO3 | 12600 | 80 (≈ 20.4 µg/mL) | 
3 | CCCOc1cc(Br)c2c(c1)B(O)OC2CN (racemic) | 370 | 0.6 (≈ 0.18 µg/mL) | 
4 | COc1ccc(Cl)c2c1B(O)O[C@@H]2CN | 150 | 0.1 (≈ 0.0227 µg/mL) | IC50 [2]: 260000 nM; selectivity ratio (cytoplasmic LeuRS): 1050; IC50 [3]: > 300000 nM; EC50 [4]: 105000 nM; EC50 (HepG2): 327000 nM
5 | NC[C@@H]1OB(O)c2c(OCCO)ccc(Cl)c21 | 10000 | 5 (≈ 1.29 µg/mL) | 
6 | NC[C@H]1OB(O)c2c(OCCCO)ccc(Br)c21 | 160 | 0.3 (≈ 0.0948 µg/mL) | 
7 | NC[C@H]1OB(O)c2c3c(cc(Br)c21)OCCO3 | 120 | 0.03 (≈ 0.009 µg/mL) | IC50 [2]: 118000 nM; selectivity ratio (cytoplasmic LeuRS): 1320; EC50 [4]: 39500 nM; EC50 (HepG2): 43200 nM
8 | NCC1OB(O)c2c(Oc3ccc(Br)cc3)ccc(Br)c21 (racemic) | 690 | > 5 | 
9 | CCOc1cc(Cl)c2c(c1)B(O)OC2CN (racemic) | 630 | > 5 | 
10 | CCOc1cc(Br)c2c(c1)B(O)OC2CN (racemic) | 260 | 3.75 (≈ 1.07 µg/mL) | 
11 | NCC1OB(O)c2c3c(cc(Cl)c21)OCO3 (racemic) | 250 | > 5 | 
12 | CCOc1cccc2c1B(O)O[C@@H]2CN |  | 0.6 (≈ 0.124 µg/mL) | 
13 | NCC1OB(O)c2cc(OCCO)cc(Cl)c21 (racemic) | 1110 | > 5 | 
14 | NC[C@@H]1OB(O)c2c(OCCO)ccc(Br)c21 | 14200 | 10 (≈ 3.02 µg/mL) | 
15 | CCCOc1cc(Cl)c2c(c1)B(O)OC2CN (racemic) | 250 | 1.3 (≈ 0.332 µg/mL) | 
16 | CCCOc1ccc(Br)c2c1B(O)O[C@@H]2CN | 240 | 0.38 (≈ 0.114 µg/mL) | 
17 | NCC1OB(O)c2c(OCCc3ccccc3)ccc(Br)c21 (racemic) | 470 | > 5 | 
18 | NCC1OB(O)c2c(OCc3ccccc3)ccc(Cl)c21 (racemic) | 320 | 5 (≈ 1.52 µg/mL) | 
19 | NCC1OB(O)c2c3c(cc(Cl)c21)OCCO3 (racemic) | 130 | 0.31 (≈ 0.0792 µg/mL) | 
20 | NCC1OB(O)c2c3c(cc(Br)c21)OCO3 (racemic) | 610 | > 5 | 

Row | SMILES | IC50 (Leucine--tRNA ligase) [nM] | MIC [1] [µM] | other results
21 | NCC1OB(O)c2c(Oc3ccccc3)ccc(Cl)c21 (racemic) | 340 | 5 (≈ 1.45 µg/mL) | 
22 | CCOc1ccc(F)c2c1B(O)O[C@@H]2CN |  | 0.2 (≈ 0.045 µg/mL) | 
23 | NCC1OB(O)c2cc(OCCCO)cc(Cl)c21 (racemic) | 440 | > 5 | 
24 | NCC1OB(O)c2cc(OCCCO)cc(Br)c21 (racemic) | 370 | > 5 | 
25 | NCC1OB(O)c2c(OCC(F)F)ccc(Cl)c21 (racemic) | 290 | 0.3 (≈ 0.0832 µg/mL) | 
26 | CCCCOc1ccc(Br)c2c1B(O)O[C@@H]2CN | 200 | 0.45 (≈ 0.141 µg/mL) | 
27 | NCC1OB(O)c2c(OCCO)ccc(Cl)c21 (racemic) | 240 | 0.63 (≈ 0.162 µg/mL) | 
28 | NCC1OB(O)c2c(OCc3ccccc3)ccc(Br)c21 (racemic) | 440 | 5 (≈ 1.74 µg/mL) | 
29 | NCC1OB(O)c2c3c(cc(Br)c21)OCCO3 (racemic) | 92 | 0.5 (≈ 0.15 µg/mL) | 
30 | CCCOc1ccc(Cl)c2c1B(O)O[C@@H]2CN | 310 | 0.16 (≈ 0.0409 µg/mL) | 
31 | NCC1OB(O)c2cc(OCCO)cc(Br)c21 (racemic) | 890 | > 5 | 
32 | NCC1OB(O)c2c(OCCc3ccccc3)ccc(Cl)c21 (racemic) | 720 | 5 (≈ 1.59 µg/mL) | 
33 | NC[C@H]1OB(O)c2c(OCCCO)ccc(Cl)c21 | 470 | 0.14 (≈ 0.038 µg/mL) | 
34 | NCC1OB(O)c2c(OCC(F)F)ccc(Br)c21 (racemic) | 240 | 0.31 (≈ 0.0998 µg/mL) | 
35 | NCC1OB(O)c2c(OCCF)ccc(Br)c21 (racemic) | 260 | 0.2 (≈ 0.0608 µg/mL) | 
36 | NC[C@@H]1OB(O)c2c3c(cc(Br)c21)OCCO3 | 4200 | 40 (≈ 12 µg/mL) | 
37 | NCC1OB(O)c2c(OCCF)ccc(Cl)c21 (racemic) | 76 | 0.2 (≈ 0.0519 µg/mL) | 
38 | CCCCOc1ccc(Cl)c2c1B(O)O[C@@H]2CN | 270 | 0.6 (≈ 0.162 µg/mL) | 
39 | CCOc1ccc(Cl)c2c1B(O)O[C@@H]2CN | 56 | 0.1 (≈ 0.0241 µg/mL) | selectivity ratio (cytoplasmic LeuRS): 196; IC50 [3]: > 300000 nM; EC50 [4]: 19600 nM; EC50 (HepG2): 65800 nM
